Measured values reported in ChEMBL document CHEMBL2057112, “Enamino-oxindole HIV protease inhibitors” (Bioorg Med Chem Lett, 2012).

System: Human immunodeficiency virus 1
Assay: Antiviral activity against Human immunodeficiency virus 1 HXB2 expressing protease M9 mutant infected in human MT4 cells after 5 days by MTT assay
Format: functional, organism-based
Details: Human immunodeficiency virus 1, HXB2, MT4, 120 h

Row | Compound | IC50 [µM]
1 | CNC=C1C(=O)Nc2ccc(S(=O)(=O)N(CC(C)C)C[C@@H](O)[C@H](Cc3ccccc3)NC(=O)O[C@H]3CO[C@H]4OCC[C@H]43)cc21 (mixture of isomers) | 0.05
2 | CCNC=C1C(=O)Nc2ccc(S(=O)(=O)N(CC(C)C)C[C@@H](O)[C@H](Cc3ccccc3)NC(=O)O[C@H]3CO[C@H]4OCC[C@H]43)cc21 (mixture of isomers) | 0.027
3 | CCCNC=C1C(=O)Nc2ccc(S(=O)(=O)N(CC(C)C)C[C@@H](O)[C@H](Cc3ccccc3)NC(=O)O[C@H]3CO[C@H]4OCC[C@H]43)cc21 (mixture of isomers) | 0.04
4 | CC(C)CN(C[C@@H](O)[C@H](Cc1ccccc1)NC(=O)O[C@H]1CO[C@H]2OCC[C@H]21)S(=O)(=O)c1ccc2c(c1)C(=CNC(C)C)C(=O)N2 (mixture of isomers) | 0.019
5 | CC(C)CN(C[C@@H](O)[C@H](Cc1ccccc1)NC(=O)O[C@H]1CO[C@H]2OCC[C@H]21)S(=O)(=O)c1ccc2c(c1)C(=CNC1CC1)C(=O)N2 (mixture of isomers) | 0.025

System: Human immunodeficiency virus 1
Assay: Antiviral activity against Human immunodeficiency virus 1 HXB2 expressing protease M3 mutant infected in human MT4 cells after 5 days by MTT assay
Format: functional, organism-based
Details: Human immunodeficiency virus 1, HXB2, MT4, 120 h
How it was run: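 MT-4 cells (AIDS Research and Reference Reagent Program) exposed to 50% tissue culture infective doses (TCID₅₀) of virus with various concentrations of test compound for 5 days. MTT solution then added and absorbance measured. Mutant strains carry 10–17 resistance mutations with phenotypic resistance to marketed PIs; all include I84V except M7. IC₅₀ reported.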

Row | Compound | IC50 [µM]
6 | CNC=C1C(=O)Nc2ccc(S(=O)(=O)N(CC(C)C)C[C@@H](O)[C@H](Cc3ccccc3)NC(=O)O[C@H]3CO[C@H]4OCC[C@H]43)cc21 (mixture of isomers) | 0.051
7 | CCCNC=C1C(=O)Nc2ccc(S(=O)(=O)N(CC(C)C)C[C@@H](O)[C@H](Cc3ccccc3)NC(=O)O[C@H]3CO[C@H]4OCC[C@H]43)cc21 (mixture of isomers) | 0.04

System: not listed separately
Assay: Inhibition of wild type Human immunodeficiency virus protease expressed in Escherichia coli using ArgGlu(EDANS)SerGlnAsnTyrProIleValGlnLys(DABCYL)Arg as substrate preincubated with compound for 0.5 to 1 min measured by fluorometric analysis at pH 6.5
Details: not given

Row | Compound | Ki [µM]
8 | CNC=C1C(=O)Nc2ccc(S(=O)(=O)N(CC(C)C)C[C@@H](O)[C@H](Cc3ccccc3)NC(=O)O[C@H]3CO[C@H]4OCC[C@H]43)cc21 (mixture of isomers) | < 0.0001
9 | CCNC=C1C(=O)Nc2ccc(S(=O)(=O)N(CC(C)C)C[C@@H](O)[C@H](Cc3ccccc3)NC(=O)O[C@H]3CO[C@H]4OCC[C@H]43)cc21 (mixture of isomers) | < 0.0001
10 | CCCNC=C1C(=O)Nc2ccc(S(=O)(=O)N(CC(C)C)C[C@@H](O)[C@H](Cc3ccccc3)NC(=O)O[C@H]3CO[C@H]4OCC[C@H]43)cc21 (mixture of isomers) | 0.00012
11 | CC(C)CN(C[C@@H](O)[C@H](Cc1ccccc1)NC(=O)O[C@H]1CO[C@H]2OCC[C@H]21)S(=O)(=O)c1ccc2c(c1)C(=CNC(C)C)C(=O)N2 (mixture of isomers) | < 0.0001
12 | CC(C)CN(C[C@@H](O)[C@H](Cc1ccccc1)NC(=O)O[C@H]1CO[C@H]2OCC[C@H]21)S(=O)(=O)c1ccc2c(c1)C(=CNC1CC1)C(=O)N2 (mixture of isomers) | < 0.0001

System: Human immunodeficiency virus 1
Assay: Antiviral activity against Human immunodeficiency virus 1 HXB2 expressing protease M8 mutant infected in human MT4 cells after 5 days by MTT assay
Format: functional, organism-based
Details: Human immunodeficiency virus 1, HXB2, MT4, 120 h

Row | Compound | IC50 [µM]
13 | CCNC=C1C(=O)Nc2ccc(S(=O)(=O)N(CC(C)C)C[C@@H](O)[C@H](Cc3ccccc3)NC(=O)O[C@H]3CO[C@H]4OCC[C@H]43)cc21 (mixture of isomers) | 0.035
14 | CC(C)CN(C[C@@H](O)[C@H](Cc1ccccc1)NC(=O)O[C@H]1CO[C@H]2OCC[C@H]21)S(=O)(=O)c1ccc2c(c1)C(=CNC(C)C)C(=O)N2 (mixture of isomers) | 0.03
15 | CC(C)CN(C[C@@H](O)[C@H](Cc1ccccc1)NC(=O)O[C@H]1CO[C@H]2OCC[C@H]21)S(=O)(=O)c1ccc2c(c1)C(=CNC1CC1)C(=O)N2 (mixture of isomers) | 0.032

System: Human immunodeficiency virus 1
Assay: Antiviral activity against Human immunodeficiency virus 1 HXB2 expressing wild type protease infected in human MT4 cells after 5 days by MTT assay
Format: functional, organism-based
Details: Human immunodeficiency virus 1, HXB2, MT4, 120 h

Row | Compound | IC50 [µM]
16 | CNC=C1C(=O)Nc2ccc(S(=O)(=O)N(CC(C)C)C[C@@H](O)[C@H](Cc3ccccc3)NC(=O)O[C@H]3CO[C@H]4OCC[C@H]43)cc21 (mixture of isomers) | 0.06
17 | CCNC=C1C(=O)Nc2ccc(S(=O)(=O)N(CC(C)C)C[C@@H](O)[C@H](Cc3ccccc3)NC(=O)O[C@H]3CO[C@H]4OCC[C@H]43)cc21 (mixture of isomers) | 0.028
18 | CCCNC=C1C(=O)Nc2ccc(S(=O)(=O)N(CC(C)C)C[C@@H](O)[C@H](Cc3ccccc3)NC(=O)O[C@H]3CO[C@H]4OCC[C@H]43)cc21 (mixture of isomers) | 0.03
19 | CC(C)CN(C[C@@H](O)[C@H](Cc1ccccc1)NC(=O)O[C@H]1CO[C@H]2OCC[C@H]21)S(=O)(=O)c1ccc2c(c1)C(=CNC(C)C)C(=O)N2 (mixture of isomers) | 0.015
20 | CC(C)CN(C[C@@H](O)[C@H](Cc1ccccc1)NC(=O)O[C@H]1CO[C@H]2OCC[C@H]21)S(=O)(=O)c1ccc2c(c1)C(=CNC1CC1)C(=O)N2 (mixture of isomers) | 0.024

System: not listed separately
Assay: Inhibition of Human immunodeficiency virus protease M8 mutant expressed in Escherichia coli using ArgGlu(EDANS)SerGlnAsnTyrProIleValGlnLys(DABCYL)Arg as substrate preincubated with compound for 0.5 to 1 min measured by fluorometric analysis at pH 6.5
Details: not given

Row | Compound | Ki [µM]
21 | CNC=C1C(=O)Nc2ccc(S(=O)(=O)N(CC(C)C)C[C@@H](O)[C@H](Cc3ccccc3)NC(=O)O[C@H]3CO[C@H]4OCC[C@H]43)cc21 (mixture of isomers) | 0.00011
22 | CCCNC=C1C(=O)Nc2ccc(S(=O)(=O)N(CC(C)C)C[C@@H](O)[C@H](Cc3ccccc3)NC(=O)O[C@H]3CO[C@H]4OCC[C@H]43)cc21 (mixture of isomers) | < 0.0001
23 | CC(C)CN(C[C@@H](O)[C@H](Cc1ccccc1)NC(=O)O[C@H]1CO[C@H]2OCC[C@H]21)S(=O)(=O)c1ccc2c(c1)C(=CNC(C)C)C(=O)N2 (mixture of isomers) | 0.00011
24 | CC(C)CN(C[C@@H](O)[C@H](Cc1ccccc1)NC(=O)O[C@H]1CO[C@H]2OCC[C@H]21)S(=O)(=O)c1ccc2c(c1)C(=CNC1CC1)C(=O)N2 (mixture of isomers) | 0.00012

System: not listed separately
Assay: Inhibition of Human immunodeficiency virus protease M9 mutant expressed in Escherichia coli using ArgGlu(EDANS)SerGlnAsnTyrProIleValGlnLys(DABCYL)Arg as substrate preincubated with compound for 0.5 to 1 min measured by fluorometric analysis at pH 6.5
Details: not given

Row | Compound | Ki [µM]
25 | CNC=C1C(=O)Nc2ccc(S(=O)(=O)N(CC(C)C)C[C@@H](O)[C@H](Cc3ccccc3)NC(=O)O[C@H]3CO[C@H]4OCC[C@H]43)cc21 (mixture of isomers) | < 0.0003
26 | CCNC=C1C(=O)Nc2ccc(S(=O)(=O)N(CC(C)C)C[C@@H](O)[C@H](Cc3ccccc3)NC(=O)O[C@H]3CO[C@H]4OCC[C@H]43)cc21 (mixture of isomers) | < 0.0003
27 | CCCNC=C1C(=O)Nc2ccc(S(=O)(=O)N(CC(C)C)C[C@@H](O)[C@H](Cc3ccccc3)NC(=O)O[C@H]3CO[C@H]4OCC[C@H]43)cc21 (mixture of isomers) | < 0.0003
28 | CC(C)CN(C[C@@H](O)[C@H](Cc1ccccc1)NC(=O)O[C@H]1CO[C@H]2OCC[C@H]21)S(=O)(=O)c1ccc2c(c1)C(=CNC(C)C)C(=O)N2 (mixture of isomers) | < 0.0003
29 | CC(C)CN(C[C@@H](O)[C@H](Cc1ccccc1)NC(=O)O[C@H]1CO[C@H]2OCC[C@H]21)S(=O)(=O)c1ccc2c(c1)C(=CNC1CC1)C(=O)N2 (mixture of isomers) | < 0.0003

System: Human immunodeficiency virus 1
Assay: Antiviral activity against Human immunodeficiency virus 1 HXB2 expressing protease M10 mutant infected in human MT4 cells after 5 days by MTT assay
Format: functional, organism-based
Details: Human immunodeficiency virus 1, HXB2, MT4, 120 h

Row | Compound | IC50 [µM]
30 | CNC=C1C(=O)Nc2ccc(S(=O)(=O)N(CC(C)C)C[C@@H](O)[C@H](Cc3ccccc3)NC(=O)O[C@H]3CO[C@H]4OCC[C@H]43)cc21 (mixture of isomers) | 0.093
31 | CCNC=C1C(=O)Nc2ccc(S(=O)(=O)N(CC(C)C)C[C@@H](O)[C@H](Cc3ccccc3)NC(=O)O[C@H]3CO[C@H]4OCC[C@H]43)cc21 (mixture of isomers) | 0.08
32 | CCCNC=C1C(=O)Nc2ccc(S(=O)(=O)N(CC(C)C)C[C@@H](O)[C@H](Cc3ccccc3)NC(=O)O[C@H]3CO[C@H]4OCC[C@H]43)cc21 (mixture of isomers) | 0.12
33 | CC(C)CN(C[C@@H](O)[C@H](Cc1ccccc1)NC(=O)O[C@H]1CO[C@H]2OCC[C@H]21)S(=O)(=O)c1ccc2c(c1)C(=CNC(C)C)C(=O)N2 (mixture of isomers) | 0.06
34 | CC(C)CN(C[C@@H](O)[C@H](Cc1ccccc1)NC(=O)O[C@H]1CO[C@H]2OCC[C@H]21)S(=O)(=O)c1ccc2c(c1)C(=CNC1CC1)C(=O)N2 (mixture of isomers) | 0.3

System: not listed separately
Assay: Inhibition of Human immunodeficiency virus protease M10 mutant expressed in Escherichia coli using ArgGlu(EDANS)SerGlnAsnTyrProIleValGlnLys(DABCYL)Arg as substrate preincubated with compound for 0.5 to 1 min measured by fluorometric analysis at pH 6.5
Details: not given

Row | Compound | Ki [µM]
35 | CNC=C1C(=O)Nc2ccc(S(=O)(=O)N(CC(C)C)C[C@@H](O)[C@H](Cc3ccccc3)NC(=O)O[C@H]3CO[C@H]4OCC[C@H]43)cc21 (mixture of isomers) | < 0.001
36 | CCNC=C1C(=O)Nc2ccc(S(=O)(=O)N(CC(C)C)C[C@@H](O)[C@H](Cc3ccccc3)NC(=O)O[C@H]3CO[C@H]4OCC[C@H]43)cc21 (mixture of isomers) | < 0.001
37 | CCCNC=C1C(=O)Nc2ccc(S(=O)(=O)N(CC(C)C)C[C@@H](O)[C@H](Cc3ccccc3)NC(=O)O[C@H]3CO[C@H]4OCC[C@H]43)cc21 (mixture of isomers) | < 0.001
38 | CC(C)CN(C[C@@H](O)[C@H](Cc1ccccc1)NC(=O)O[C@H]1CO[C@H]2OCC[C@H]21)S(=O)(=O)c1ccc2c(c1)C(=CNC(C)C)C(=O)N2 (mixture of isomers) | < 0.001
39 | CC(C)CN(C[C@@H](O)[C@H](Cc1ccccc1)NC(=O)O[C@H]1CO[C@H]2OCC[C@H]21)S(=O)(=O)c1ccc2c(c1)C(=CNC1CC1)C(=O)N2 (mixture of isomers) | 0.0021
